Results as given in ChEMBL document CHEMBL4513216, “Probing the Open Global Health Chemical Diversity Library for Multistage-Active Starting Points for Next-Generation Antimalarials” (ACS Infect Dis, 2020).

Test: Toxicity liver stage against HepG2, at 10uM
Assay type: cell-based
Parameters: test concentration 10 uM, cell line HepG2-A16-CD81EGFP
Details: human, HepG2-A16-CD81EGFP cells; read-out: INHIBITION
Procedure, shortened: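 Uninfected HepG2-A16-CD81EGFP cells, 3 × 10^3 per well, 1536-well, plated on prespotted compound at 10 μM final, parasite-free screening media added to match infected plates; puromycin 10 μM positive, DMSO 0.5% negative; run in parallel with 48 h PbLuc assay at 37 °C, 5% CO2; viability by CellTiter-Glo luminescence, normalized to controls.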

| Structure (SMILES) | cytotoxicity at 10 µM [%] |
| --- | --- |
| NS(=O)(=O)c1cnn(-c2ccc(NC(=O)CC3CCCC3)cn2)c1 | 6.74 |
| CC(c1nc(C2CC2)no1)N1CCN(Cc2cccc(C#N)c2)CC1 (stereo not drawn) | 3.92 |
| NC(=O)c1cccc(CCNCc2cccs2)c1 | 1.68 |
| COC(=O)c1ccc(CN2CCC(c3n[nH]c(C)n3)CC2)s1 | -2.87 |
| Cc1c(Cl)cccc1NC(=O)Cn1cc(C(=O)O)ccc1=O | -5.21 |
| Cc1cnn(CC2CCCCN2C(=O)Cc2c(C)nn(C)c2C)c1 (stereo not drawn) | -13 |
| CC(=O)N[C@@H]1Cc2ccccc2[C@H]1Nc1ccncn1 | -43.6 |
| CC(Cn1cccn1)NCc1nc(-c2ccc3c(c2)OCO3)no1 (stereo not drawn) | -12.4 |
| COCCc1noc(CN2CCCC2Cn2nc(C)nc2C)n1 (stereo not drawn) | -1.39 |
| NC(=O)Cn1ccnc1C1CCCN(CCSc2ccccc2)C1 (stereo not drawn) | -2.65 |
| CCN(CCCN1CCOCC1)C(=O)c1cnn(CC)c1 | 46.6 |
| CN(C)c1nc2c(c(N(C)Cc3n[nH]c4c3CCCCC4)n1)CCNC2 | 2.95 |
| CCN1CCN(C2CCN(Cc3nc(C4CC4)no3)CC2)C1=O | -2.69 |
| Cc1cccc(-c2noc(CN3CCOC(Cn4cccn4)C3)n2)c1 (stereo not drawn) | -3.07 |
| CCc1nsc(N2CCCN(CC(=O)N(C)C3CC3)CC2)n1 | -9.43 |
| Cn1cc(C(=O)NC2CCCC2)c(-c2cccnc2)n1 | 10.3 |
| CCN1CCN(C(=O)c2[nH]c3ccccc3c2Cl)[C@H]2CS(=O)(=O)C[C@H]21 | -5.41 |
| Cc1ccccc1N1CC(c2nnc(N)s2)CC1=O (stereo not drawn) | -0.411 |
| CO[C@H]1CCN(c2ncccn2)[C@H]1Cc1ccccc1 | -12.9 |
| Cc1ncc(-c2ccncc2)c(C2CCN(C(=O)c3ccno3)CC2)n1 | 2.08 |
| CC(=O)Nc1nc(CN2CCCC2Cn2cc(C)cn2)cs1 (stereo not drawn) | 3.22 |
| O=C(COc1ccc2c(c1)CCC2)N1CCCC1c1ccc[nH]1 (stereo not drawn) | 6.54 |
| CCN(CC)c1nc2ccsc2c(=O)n1CCC(=O)NC1CCCC1 | 7.19 |

| Structure (SMILES) | cytotoxicity at 10 µM [%] |
| --- | --- |
| O=C(c1ccco1)N1CC[C@@H]2CN(C3CCOCC3)CCO[C@@H]2C1 | -112 |
| CC(C)c1nc(/C=C/c2ccc(O)c(Cl)c2)ncc1C(=O)O | -1.7 |
| COCc1ncc(CN(Cc2ccco2)C(C)C(C)C)cn1 (stereo not drawn) | -0.0832 |
| CC(C)C(=O)NS(=O)(=O)CCc1ccccc1 | 0.67 |
| COc1ncccc1CNCc1c(C)nn(C)c1N1CCOCC1 | -11.1 |
| CNS(=O)(=O)c1cc(C(=O)N2CCCCCC2CC(C)C)co1 (stereo not drawn) | 11.2 |
| CN(C)c1ncccc1CNC(=O)NCC(c1cccs1)N(C)C (stereo not drawn) | 11.6 |
| O=C(c1cccn1Cc1cccs1)N1CCSCC1 | 4.14 |
| Cc1ccc(CN2Cc3nccn3CC(Cn3cncn3)C2)s1 (stereo not drawn) | -141 |
| CCc1ncc(CN2CCC(Oc3ccccc3OC)CC2)cn1 | -8.17 |
| CSc1sc(NC(=O)C2CCCN(C(N)=O)C2)nc1C (stereo not drawn) | 6.08 |
| c1ccc2oc(N3CCCC4(CCOC4)C3)nc2c1 (stereo not drawn) | -6.27 |
| c1cnn(CC2CCCN2Cc2noc(C3CC3)n2)c1 (stereo not drawn) | 1.46 |
| N#CCSCCCN1CCN(C(=O)C2CCCC2)CC1 | 5.34 |
| COCCC(=O)N1CCC2(CCN(Cc3ccc(OC)c(F)c3)C2)C1 (stereo not drawn) | 9.75 |
| O=C(NC1CCCN(c2ccccn2)C1)C1(c2ccccc2F)CC1 (stereo not drawn) | 7.79 |
| Cc1csc(N2CCN(C(=O)CCc3ccccn3)CC2)n1 | -4.27 |
| O=C(c1ccoc1)N1CC[C@@H]2[C@@H](CC1)OCCN2c1cccnc1 | 11.1 |
| O=C(NCCCOCC1CCCO1)c1cccnc1N1CCOCC1 (stereo not drawn) | 3.68 |
| CCc1csc(CNC2CCN(c3ccc(C)cc3)CC2)n1 | -10.8 |
| CC(C)Oc1cccc(CN2CCC(C(C)N3CCOCC3)CC2)c1 (stereo not drawn) | -5.84 |
| O=C(c1nc(Cc2c[nH]c3ccccc23)no1)N1CCCC1 | 7.76 |
| COc1ncccc1NC(=O)N(C1CC1)C(C)C(C)C (stereo not drawn) | 8.42 |

| Structure (SMILES) | cytotoxicity at 10 µM [%] |
| --- | --- |
| O=C(Cn1nc2ccccc2n1)N1CCCC(O)(CN2CCCC2)C1 (stereo not drawn) | -10.4 |
| CC(C)CN1CCC2(CCN(Cc3ccc(F)cc3)CC2)C1=O | 5.71 |
| OC1(CNCc2noc(Cc3ccccc3)n2)CNCCOC1 (stereo not drawn) | 9.34 |
| Fc1cnc(N2CC[C@@H]3O[C@H](COCc4ccccn4)CC[C@@H]32)nc1 | 2.9 |
| CC(=O)N1CCN([C@@H]2CN(C(=O)Cc3ccccc3C)C[C@H]2O)CC1 | -6.94 |
| Cc1nn(C)c(C)c1C1CCCN1Cc1nnc(C2CC2)n1C (stereo not drawn) | 1.76 |
| COCCN(Cc1nccs1)c1nc2c(s1)c(C)nn2C | -47.6 |
| NC(=O)c1cc(C2CCCN(C(=O)CCc3cscn3)C2)n[nH]1 (stereo not drawn) | -7.59 |
| c1ccc(CN2CCOC3(CCCN(c4nccs4)C3)C2)cc1 (stereo not drawn) | 13.7 |
| O=C1CCNc2ncc(-c3ccc(Cl)cc3)cc2CN1C1CC1 | 9.78 |
| Cc1cc(N2C[C@H](C3CC3)[C@@H](N)C2)nc(N2CCCCC2)n1 | -15.6 |
| Cc1nn(C)c(C)c1CN(C)CC1(O)CCCN(C)C1 (stereo not drawn) | 6.5 |
| CCc1[nH]c2c(CNc3cncc(C(=O)OC)n3)cc(C)cc2c1C | 1.85 |
| CN(C)C(c1ccccn1)C1CCC(CNC(=O)C2CCCC2)CC1 (stereo not drawn) | 10.5 |
| Cc1nc(N)ncc1C(=O)N1CCCC(CCc2ccc(F)c(F)c2)C1 (stereo not drawn) | -4.51 |
| Cc1nnc(Nc2cccc(C3CCCN(Cc4ncc[nH]4)C3)n2)s1 (stereo not drawn) | -5.5 |
| O=C(NC1(C(=O)O)CCCCC1)C1Cc2ccccc2O1 (stereo not drawn) | 10.9 |
| COCC(C)NCc1nc(-c2ccc(C)cc2)c(-c2ccccn2)[nH]1 (stereo not drawn) | -3.81 |
| O=C(c1ccc2sccc2c1)N1CCC(C(=O)O)(n2ccnc2)CC1 | 2.69 |
| Cc1nc(C)n(CC2CCCN2Cc2nc3ccccc3nc2C)n1 (stereo not drawn) | 6.21 |
| O=C(O)c1cccc(CC2CCN(c3ncc(F)cn3)CC2)c1 | -108 |
| O=C(Cn1cccn1)NCC(c1cccs1)N1CCCC1 (stereo not drawn) | 11.9 |
| Cc1ccc(S(=O)(=O)NCCOc2ccc3nnc(C)n3n2)s1 | -6.26 |

| Structure (SMILES) | cytotoxicity at 10 µM [%] |
| --- | --- |
| COc1ncc(NS(=O)(=O)c2ccc(OC)c(C)c2)c(OC)n1 | 34.8 |
| CCc1nnc(CNC2CCCN(Cc3noc(C4CC4)n3)C2)o1 (stereo not drawn) | -5.46 |
| O=C(Nc1cc(CSCCO)ccn1)c1ccc(Cl)o1 | -7.76 |
| O=C(CCc1ccco1)NS(=O)(=O)Cc1ccon1 | 9.99 |
| Cc1nccn1CCCNc1nccnc1C#N | -7.21 |
| CC(C)(C)OC(=O)N1CCCN(c2nnc(C3CC3)s2)CC1 | 8.05 |
| Cc1nc(N)cc(N2CCCC(COc3cccc(F)c3)C2)n1 (stereo not drawn) | -1.53 |
| Cc1ccc(-c2csc(N)c2C#N)c(C)c1 | 10.5 |
| CC(Nc1cccc(CN2CCOC2=O)c1)C(=O)NC(=O)NC(C)(C)C (stereo not drawn) | -10.9 |
| Cn1cc(C2CCCN2C(=O)COCCOc2ccccc2)cn1 (stereo not drawn) | -16.3 |
| CCC(O)CNC(=O)c1cc(COc2ccc(OC)cc2Cl)[nH]n1 (stereo not drawn) | -8.09 |
| CN1CCCC2(C1)CN(C(=O)C1CCCCC1)CCO2 (stereo not drawn) | 0.994 |
| O=C(CCCN1CCCCC1)N[C@H](C(=O)O)c1cccc(F)c1F | -13.2 |
| CCC(C)(C)NC(=O)Cn1nc(C)nc1-c1cccc(C)c1 | -8.44 |
| CCC(NC(=O)CC1CCN(C(C)C)CC1)c1cn2cccnc2n1 (stereo not drawn) | -11.3 |
| CS(=O)(=O)NCCCN1CCCC1c1ccccc1 (stereo not drawn) | -13.4 |
| Cc1c(C(=O)NCC(C)C)nnn1-c1cccc2c1CCN(CCO)C2 | 8.09 |
| c1cnc(N2CCCC3(CCN(CC4CCOC4)CC3)C2)nc1 (stereo not drawn) | -2.21 |
| CCc1nc(N2CCCC(CCCOC)C2)c2cnn(C)c2n1 (stereo not drawn) | 6.46 |
| O=C(NCCc1cccs1)[C@H]1CO[C@H]2CCNC[C@H]2C1 | 2.11 |
| CCOc1ccnc(N2CCN(C(=O)c3cccnc3)CC2)n1 | -5.19 |
| NS(=O)(=O)CC1CCCN1CCOc1ccccc1F (stereo not drawn) | 3.98 |
| Cc1cc(CN[C@@H](Cc2ccccc2)C(N)=O)c(C)s1 | -0.527 |

| Structure (SMILES) | cytotoxicity at 10 µM [%] |
| --- | --- |
| COc1cccc(OC2CN(C(=O)Cn3nc4ccccc4n3)C2)c1 | -6.98 |
| O=C(NCC1CC1)c1cc(C2CC2)nc2onc(C3CCCNC3)c12 (stereo not drawn) | 4.98 |
| Cc1nonc1C1CCCN1C(=O)c1cc2n(n1)CCCNC2 (stereo not drawn) | -7.73 |
| O=C(O)c1csc(S(=O)(=O)Nc2cccc(OCC(F)(F)F)c2)c1 | -13.1 |
| CN1CCOCC12CCN(C(=O)C1CCC1)CC2 | 0.64 |
| O=C(NCCCNC(=O)c1ccc(F)cc1F)c1cccc(O)c1 | 2.9 |
| CC(C)n1ccc2cc(C(=O)Nc3nc[nH]n3)ccc21 | 4.06 |
| Cc1ccc(CN(CCCN2CCOCC2)Cc2[nH]cnc2C)o1 | -12.9 |
| CCn1nc(C)c2nc(C(C)C)nc(NCCCn3cccn3)c21 | 8.71 |
| CCn1c(C2CCCN(Cc3cc(C)cc(C)c3)C2)nn(C)c1=O (stereo not drawn) | -3.12 |
| Cc1cc(C)n(CC2CN(CCOc3ccccc3F)CCO2)n1 (stereo not drawn) | -6.73 |
| Cc1nsc(C(=O)NCCc2ccccc2)n1 | 4.28 |
| Cc1cnc(-c2nc(O)c3c(n2)CN(C(=O)C2CCOC2)CC3)cn1 (stereo not drawn) | -6.76 |
| CC(NC(=O)NCCn1ccnc1)c1ccc2c(c1)NC(=O)CO2 (stereo not drawn) | -7.36 |
| CC(C)n1[nH]c(=O)c2c1NC(=O)CC2c1cccnc1 (stereo not drawn) | -6.15 |
| NC(=O)N1CCC2(CC1)CN(c1ncccn1)CCO2 | -75.1 |
| COCC1CN(C(=O)c2ccco2)Cc2cn(C)nc21 (stereo not drawn) | 9.08 |
| CCc1nc(CN2CCCN(C(=O)CCCOC)CC2)cs1 | -14.4 |
| CCN1CC(COC(=O)c2ccccc2Cl)CC1=O (stereo not drawn) | -1.54 |
| Cc1ccnc(NC(=O)c2ccc(C)o2)c1 | -4.33 |
| CC(C)C(=O)N1CCC[C@]2(C(=O)N(C)C)CN(c3ccccn3)C[C@@H]2C1 | 30.7 |
